Screens: PubChem, Sanford-Burnham Center for Chemical Genomics
The list is not random: actives were taken first. Their share in the collection is about 1.7%.
SUMO1-SIM PPI: modulators of SUMO1 protein-protein interactions, primary screen, biochemical, uHTS | Small ubiquitin-related modifier 1 (Homo sapiens), P63165 | SUMO1 binding to a labelled peptide, TR-FRET, 1 h | inhibition, % at 20 µM | 360,000 tested, 0.33% active | AID 602429, 2012; in the data active means inhibition above about 37%
Target sequence (P63165 whole entry, looked up): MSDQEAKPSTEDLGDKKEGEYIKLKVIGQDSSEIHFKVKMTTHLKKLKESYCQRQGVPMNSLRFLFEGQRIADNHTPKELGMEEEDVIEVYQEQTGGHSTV
DNMT1 inh: human DNMT1 methyltransferase inhibitors, primary screen, biochemical, molecular beacon, fluorescence, HinP1I cleavage, uHTS | 360,000 tested, 0.83% active | AID 588458, 2011 | DNA (cytosine-5)-methyltransferase 1 (Homo sapiens), P26358 | inhibition (reported as % activation of signal), % at 10 µM; in the data active means inhibition above about 50%
STEP inh: STEP phosphatase inhibitors, primary screen, biochemical, fluorescence intensity, uHTS | Tyrosine-protein phosphatase non-receptor type 5 (Homo sapiens), P54829 | recombinant STEP, OMFP fluorogenic substrate | inhibition, % at 20 µM | 360,000 tested, 0.25% active | AID 588621, 2011;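 active means inhibition at 20 µM, scaled per plate between control wells, above about 37%, limit read from the data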
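medium = Bis-Tris buffer pH 6.0, 2.5 mM DTT, 0.005% Tween 20 | test system = STEP (striatal-enriched tyrosine phosphatase) enzyme, cell-free | measure = normalized % inhibition | compound dosing = 20 µM, 1% DMSO | also added = 25 µM OMFP | schedule = reaction 20 min, ambient temperature | measured by = fluorescence read at 480 nm ex / 540 nm em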
LMPTP block: LMPTP phosphatase inhibitors, primary screen, biochemical, fluorescence intensity, uHTS; Low molecular weight phosphotyrosine protein phosphatase (Homo sapiens), P24666; recombinant LMPTP-A, OMFP fluorogenic substrate; inhibition, % at 20 µM; 360,000 tested, 0.22% active; AID 651560, 2012;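 active means compounds that cut the enzyme signal by at least half of the control window in the single-dose screen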
Target sequence (P24666 whole entry, looked up): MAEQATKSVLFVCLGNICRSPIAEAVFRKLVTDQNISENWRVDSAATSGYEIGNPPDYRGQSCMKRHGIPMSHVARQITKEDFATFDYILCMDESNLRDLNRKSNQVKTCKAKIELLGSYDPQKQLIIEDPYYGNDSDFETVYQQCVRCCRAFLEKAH
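Material: LMPTP-A; amount: 0.625 nM enzyme; doses: single 20 µM dose; times: reaction 50 min, room temperature, dark; technique: fluorescence intensity of OMFP turnover product; benchmarks: no-enzyme and uninhibited controls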
Scp-1 inhibitor: Scp-1 phosphatase inhibitors, primary screen, biochemical, colorimetric, uHTS; inhibition, % at 20 µM; 340,000 tested, 0.88% active; Recombinant Scp1, phosphopeptide, malachite green phosphate absorbance; Carboxy-terminal domain RNA polymerase II polypeptide A small phosphatase 1 (Homo …;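 active means inhibition above about 50% at 20 µM, limit read from the data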
Target sequence (Q9GZU7 76-261 limits assumed): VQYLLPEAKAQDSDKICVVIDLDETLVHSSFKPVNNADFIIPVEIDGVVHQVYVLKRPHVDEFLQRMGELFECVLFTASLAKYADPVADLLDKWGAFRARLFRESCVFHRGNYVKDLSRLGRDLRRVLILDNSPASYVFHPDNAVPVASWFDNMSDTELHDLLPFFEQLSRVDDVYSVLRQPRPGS
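Test system: SCP-1 phosphatase catalytic domain, residues 76-261 | Compound dosing: One concentration, 20 µM, with 1.0% DMSO | Schedule: 45 min room-temperature reaction, 5 min colour, 30 min stabiliser | Detection: Absorbance at 630 nm | Read-out basis: % inhibition of SCP-1 phosphate liberation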
Scp-1 conf: Scp-1 phosphatase inhibitors, retest, confirmation, biochemical, colorimetric, single concentration; recombinant SCP-1 catalytic domain, phosphate release, malachite green absorbance; inhibition, % at 20 µM; shares compounds with Scp-1 inhibitor; 2,500 tested, 61% active
Scp-1 MG ctr: colorimetric readout interference by compounds, confirmation, artefact control for Scp-1 inhibitor project, biochemical, single concentration | 2,500 tested, under 10 active | shares compounds with Scp-1 inhibitor | apparent inhibition (interference), % at 20 µM | Colorimetric interference counterscreen, malachite green absorbance 630 nm | AID 540313, 2011;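 further: compounds added after enzyme reaction finished so only phosphate colour detection is probed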
Scp-1 Tm shift: Scp-1 binding by thermal shift, confirmation, orthogonal assay for Scp-1 inhibitor project, biophysical, differential scanning fluorimetry | Recombinant SCP1, Sypro Orange thermal shift Tm | thermal shift relative to vanadate control, % at 40 µM | 1,500 tested, 25% active | shares compounds with Scp-1 inhibitor;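 active means substances whose mean melting-temperature shift, as a percentage of the reference inhibitor's shift, reaches about 5.3%, limit read from the data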
Each line names hits and unclear results; the compound was inactive in the other large screens (follow-up assays come after a bar, where shown).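 How the source made its calls, unless noted: active means inhibition of at least 30% at 20 µM; inactive means the rest.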

Cc1ccc(C)c(NC(=O)CN2C(=O)NC(C)(c3ccc4c(c3)OCCO4)C2=O)c1 (configuration not stated)	none
Cc1ccc2c(c1)N(CCCC(=O)Nc1cccc(C(F)(F)F)c1)C(=O)CO2	none
CC(C)OCCOc1ccc2oc(-c3ccco3)cc(=O)c2c1	Scp-1 inhibitor 61.3 | Scp-1 conf 59.9 | Scp-1 MG ctr inactive | Scp-1 Tm shift inactive
O=C(/C=C/c1ccco1)NCC(=O)N/N=C/c1ccc([N+](=O)[O-])cc1	Scp-1 inhibitor 76 | Scp-1 conf 79 | Scp-1 MG ctr inactive | Scp-1 Tm shift 6.6
COc1ccc(-c2c(C#Cc3ccsc3)c3cc(Br)ccc3n2C)cc1	none
Nc1ccc2nc3c(=O)n(C4CCCCC4)c(=O)[nH]c3nc2c1	none
COc1cccc(NC(=O)CSCc2cc(=O)n3nc(C4CC4)sc3n2)c1	none | Scp-1 conf inactive | Scp-1 MG ctr inactive
N=C1/C(=C\c2ccc(OC(=O)c3ccc(F)cc3)cc2)C(=O)N=C2SC(N3CCOCC3)=NN12	Scp-1 inhibitor 65.6 | Scp-1 conf 55.6 | Scp-1 MG ctr inactive | Scp-1 Tm shift inactive
O=C(O)c1ccc2c(c1)C(=O)/C(=C/c1ccccc1)C2=O	Scp-1 inhibitor 76.1 | Scp-1 conf 52.5 | Scp-1 MG ctr inactive | Scp-1 Tm shift 23.2
CCc1cc(C(=O)OC)c(NC(=O)CCC(=O)O)s1	Scp-1 inhibitor 62.2 | Scp-1 conf inactive | Scp-1 MG ctr inactive
CC1(CO)COC2(OC1)C(=O)Nc1ccccc12 (configuration not stated)	none
CC1CN=C(c2ccccc2)O1 (configuration not stated)	none
O=C(CN1C(=O)NC2(CCc3ccccc32)C1=O)c1ccc(Br)s1 (configuration not stated)	none
COc1ccc(C(CNS(=O)(=O)c2ccc(NC(C)=O)c(OC)c2)N2CCCC2)cc1 (configuration not stated)	none
Cc1cccc(NC(=O)CN2C(=O)S/C(=C\c3cccn3-c3cccc(C(=O)O)c3)C2=O)c1	Scp-1 inhibitor 70.1 | Scp-1 conf 71.1 | Scp-1 MG ctr inactive | Scp-1 Tm shift 11.3
CSc1ccc(CCNC(=O)CSc2ccsc2[N+](=O)[O-])cc1	Scp-1 inhibitor 51.3 | Scp-1 conf 55.4 | Scp-1 MG ctr inactive | Scp-1 Tm shift 7.5
CCCc1cc(=O)oc2cc(C)cc(OCc3nn[nH]n3)c12	none
CC(C)(C)OC(=O)N1CCCC(C(=O)Nc2cccc(C(=O)N3CCCCC3)c2)C1 (configuration not stated)	none
Cc1cccc(C)c1NC(=O)CSc1nnc(NC(=O)c2ccccc2C(=O)O)s1	Scp-1 inhibitor 65 | Scp-1 conf inactive | Scp-1 MG ctr inactive
COc1cccc(/C=C2\SC(=S)N(CCCC(=O)Nc3cccc(C(=O)O)c3)C2=O)c1	none (no result: Scp-1 inhibitor)
CCOc1cc(C2C3=C(CC(C)(C)CC3=O)N(CCOC)C3=C2C(=O)CC(C)(C)C3)ccc1OC	Scp-1 inhibitor 54 | Scp-1 conf inactive | Scp-1 MG ctr inactive
CCOc1cc(/C=C2\C(=N)N3N=CSC3=NC2=O)ccc1OS(=O)(=O)c1ccccc1	none
COc1ccc(N2CC(C(=O)Nc3nc4ccc(F)cc4s3)CC2=O)c(OC)c1 (configuration not stated)	none | Scp-1 conf inactive | Scp-1 MG ctr inactive
CCOC(=O)C1CCCN(c2c(NCCN3CCCCC3CC)c(=O)c2=O)C1 (configuration not stated)	Scp-1 inhibitor 56.8 | Scp-1 conf inactive | Scp-1 MG ctr inactive
O=C(Nc1nnc(-c2cccs2)o1)C1CC1	none
C[N+]1(C2CCC3CCCC2C3O)CCCC1 (configuration not stated)	Scp-1 inhibitor 92.8 | Scp-1 conf 76.1 | Scp-1 MG ctr inactive | Scp-1 Tm shift inactive
COc1ccccc1-c1csc(C(C)(O)c2ccccc2)n1 (configuration not stated)	none (no result: Scp-1 inhibitor)
C[C@H](CO)N1C[C@H](C)[C@H](CN(C)C(=O)Nc2ccc(C(F)(F)F)cc2)Oc2ncc(-c3cccnc3)cc2C1=O	none (no result: Scp-1 inhibitor)
CCCn1c(=O)[nH]c(=O)c2c1nc(-c1ccccc1)n2CCN1CCOCC1	Scp-1 inhibitor 82.0 | Scp-1 conf 93.5 | Scp-1 MG ctr inactive | Scp-1 Tm shift inactive
C/C(=N\NC(=O)c1cccc(N/N=C(\C)c2ccco2)c1)c1ccco1	Scp-1 inhibitor 60.9 | Scp-1 conf 61.7 | Scp-1 MG ctr inactive | Scp-1 Tm shift 6.1
Cc1ccc(NC(=O)CSc2nc3[nH]ncc3c(=O)[nH]2)cc1Cl	Scp-1 inhibitor 58.2 | Scp-1 conf inactive | Scp-1 MG ctr inactive
O=C(CC[C@H]1O[C@@H](n2ccc(=O)[nH]c2=O)[C@H](O)[C@@H]1O)N1CCN(c2ccccn2)CC1	none (no result: Scp-1 inhibitor)
C=CCNc1nc(C(=O)OCC(=O)Nc2ccc(S(N)(=O)=O)cc2)cs1	Scp-1 inhibitor 58.2 | Scp-1 conf 65.4 | Scp-1 MG ctr inactive | Scp-1 Tm shift inactive
COc1ccc(OC)c(S(=O)(=O)N2CCC(C(=O)NCC3CCCO3)CC2)c1 (configuration not stated)	Scp-1 inhibitor 92 | Scp-1 conf inactive | Scp-1 MG ctr inactive
Cc1occc1-c1nnc(SCC(=O)Nc2c(F)cccc2F)n1C	none
CCOC(=O)C1CCCN(C(=O)c2ccc(Cn3c(=S)[nH]c4cc(C(=O)OC)ccc4c3=O)cc2)C1 (configuration not stated)	Scp-1 inhibitor 59.6 | Scp-1 conf 31.4 | Scp-1 MG ctr inactive | Scp-1 Tm shift inactive
CCN(CC)S(=O)(=O)c1ccc(O)c(C(=O)OCC(=O)N2CCCC2)c1	Scp-1 inhibitor 52.7 | Scp-1 conf inactive | Scp-1 MG ctr inactive
CCC1=Nc2cc(C(=O)NCCCOC(C)C)ccc2Sc2ccccc21	Scp-1 inhibitor 62.8 | Scp-1 conf inactive | Scp-1 MG ctr inactive
